38 variants from the RNAGym collection of RNA variant scans (doi:10.1126/science.aae0568) can be followed below.

Sequences and labels used below:
B1: tRNA (parent)
chain: GUUCCGUUGGCGUAAUGGUAACGCGUCUCCCUCCUAAGGAGAAGACUGCGGGUUCGAGUCCCGUACGGAACG

This sample holds only a part of the variants without activity.

The data set covers variants of B1. Briefly: yeast fitness relative to wild type (ratio to wild type); higher = fitter; tRNA-Arg(CCU), competitive growth, 37 C, YPD. The gist of the method:
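Start and end populations of a pooled competition were compared by 100-nucleotide paired-end sequencing of gene amplicons. The Saccharomyces cerevisiae strains carried tRNA-Arg(CCU) gene variants at the native genomic locus, synthesised with a 3% per-site mutation rate at 69 sites, and competed in YPD at 37°C for 24 hours in six parallel replicates. Darwinian fitness relative to wild type was based on the change in genotype frequencies. Genotypes required ≥ 100 starting reads, and estimates < 0.5 were set to 0.5.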
Regarding GUUCCGUUGGCGUAAUGGUAAUGCGUCUCCCUUCUAAGGAGAAGACUGCGGGUUCGAGUCCCGUACGGAACG [C22U C33U], the yeast fitness was 0.717.

As to GUUCCGUUGGCGUAAUGGUAACGCGUCCCCCUCCUAAGGAGACGACUGCGGGUUCGAGUCCCGUACGGAACG [U28C A43C], the yeast fitness was 0.758.

As for GUUCGGUUGGCGUAAUGGUAACGCGUCUCCCUCCUAAGGAGAGGACUGCGGGUUCGAGUCCCGUACUGAACG [C5G A43G G67U], the yeast fitness is 0.543.

Consider GUUCCGUUGGCGUAAUGGUAACGCGUCUCCCUCCUAAGGAAAAGACUGCGGGUUCGAGUGCCGUACAGAACG [G41A C60G G67A], for which the yeast fitness came to 0.534.

For GUUCCGUUGCCGUAAUGGUAACGCGUCUGCCUCCUAAGGAGAAGACUGCGGGAUCGAGUCCCGUACGGAACG [G10C C29G U53A], the yeast fitness is at most 0.5.

Turning to GUUCCGUUCGCGUAUCGGUAACGCGUCUCCCUCCUUAGGAGAAGACUGCGGGUUCGAGUCCCGUACGGCACG [G9C A15U U16C A36U A69C], the yeast fitness is at most 0.5.

On to GUUUCGUUGGCGUUAUGGUAAUGCGUCUCCCUCCUAAGGUGAACACUGCGGGUUCGCGUCCCGUACGGAACG [C4U A14U C22U A40U G44C A57C], for which the yeast fitness is at most 0.5.

GUUCCGUUGGCGUAAUGGUAACGCGUCUCCCUCCUAAGGAGAAGACUGCGGGUUCUAGUCCCGUACGGAACG [G56U]: the yeast fitness was determined as 0.85.

Regarding GUUCCGUUGGCGUAAUGCUAACGCGUCUCCAUCCUAAGGAGAGGACUGCGGGUUCGACUCCCGUGCGGAACG [G18C C31A A43G G58C A65G], the yeast fitness is at most 0.5.

Consider GUUCCGUUGGCGUAAUGGUAACGCGUCUCCGUCCUAAGGGGAAGACUGCGGGUUCGAGUCCCGUACGGAACG [C31G A40G], for which the yeast fitness is 0.719.

Turning to GUUCCGUUGGCAUCAUGGUCACGCGUCUCCCUCCUAAGGAGGAAACUGCGGGUUCGAGUCCCGUACGGAACG [G12A A14C A20C A42G G44A], the yeast fitness was at most 0.5.

Take GUUCCGUUGGCGUAAUGGUAACGCGUCUCCCUCCUAAGGAGAAGAUUGCGGGUUCGCGUCCCGCACGGAACG [C46U A57C U64C]: the yeast fitness was at most 0.5.

With GUUCCAUUGGCGUAAUGGUAACGUGUCUCCCUCCUCAGGAGAUGACUGCGGGUUCGAGUCCCGUACGGUACG [G6A C24U A36C A43U A69U], the yeast fitness is at most 0.5.

Take GUUCGGUUGGCGUAAUGGUAACGCGUCUCCCUCCUAAGGAGAAGACUGCGGGUUCGAGUCCCGUACGGCUCG [C5G A69C A70U]: the yeast fitness is 0.765.

Consider GUUCCGUCGGCGUAAUCGUAACGCGUCUCCCUCCUAAGGAGAAGACUGCGGGUUCGACUCCCGUACGGAACG [U8C G17C G58C], for which the yeast fitness was at most 0.5.

Regarding GUUCUGUUGGCGUAAUGGUAACGCGUCGCCCUCCUAAGGCGAAGACUGCGGGUUCGAGUCCCGUACGGAACG [C5U U28G A40C], the yeast fitness amounted to 0.613.

For GUUCCGUUAGCGUAAUGGUAACGCGUCUCCAUCCUAAGGAGCAGACUGCGGGUUCGGGUCCCGUACGGAACG [G9A C31A A42C A57G], the yeast fitness came to 0.522.

As to GUUCCGUUGGCGUAAUGGUAGCGCGUCUCCCUCCUAAGGAGAAGACUGCGGGUUCAAGUCCCGUACAGAACG [A21G G56A G67A], the yeast fitness was 0.654.

Take GUUCCGUUGGCGUAAUGGUAACGCGUCUCCCUCCUAAGGAGAAGACUGCGGGUUCCAGUCCGGUACGGAACG [G56C C62G]: the yeast fitness amounted to 0.559.

Turning to GUUCCGUUGGCGUAAUGGUAACGCCUCUCCCUCCUAAGGAGAAGACUACGGGUUCGAGUCCCAUACGGGACG [G25C G48A G63A A69G], the yeast fitness is at most 0.5.

For GUUCCGUUCGCGUAAUGGUAACGCGUCUCCCUCCUAGGGAGAAGACUGCGGGUUCGAGUCCUGUACGGAACG [G9C A37G C62U], the yeast fitness was at most 0.5.

For GUUCCGUUGGCGUAAUGGUAACGCGUCUCCGUCCUAAGGAGAAGACUGCGGGUUCAAGUCCCGUACGGAACG [C31G G56A], the yeast fitness was 0.98.

Turning to GUUCCGUUGGCGUAAUGGUAACGCGUCUACCUCCUAAGGAGAAGACUGCGGGUUUGAGUCCCGUACGGUACG [C29A C55U A69U], the yeast fitness is at most 0.5.

Regarding GUUCCGUUGGCGUAAUGGUAACGCGUCUCCCUCCUAAGGCGAAGACUGCGGGCUCGAGACCCGUAUGGAACG [A40C U53C U59A C66U], the yeast fitness was at most 0.5.

Take GGUCCGUUGGCGUAAUGGUAACGCCUCGCCCUCCUAAGGAGCAGACUGCGGGUUCGAGUCUCGUACGGAACG [U2G G25C U28G A42C C61U]: the yeast fitness was at most 0.5.

Regarding GUUCCGUUGGCGUAAUGGUAACGCGUCUCCCUCAUCAGGAGAAGACUGCGGGUUCGAGUCUCGAACGGAACG [C34A A36C C61U U64A], the yeast fitness is at most 0.5.

For GGUCCGUUGGCGUAAUAGUAACGUGUCUCCCUCCUUUGGAGAAGACUGCGGGUUCGAGUCCCGUACGGAACG [U2G G17A C24U A36U A37U], the yeast fitness was found to be 0.585.

On to GUUCCGUUGGCGUAAUGGUAACGCGUCUCCCUCCUCAGGAGAAGACUGCGGGUUCGAGUUCUGUCCGGAACG [A36C C60U C62U A65C], for which the yeast fitness was at most 0.5.

Regarding GUUCCGUUGGCAUAAUGGUGGGGCGUCUCCCUCCUAAGGAGAAGACUGCGGGUUCGAGUCCCGUACGGAACG [G12A A20G A21G C22G], the yeast fitness is at most 0.5.

With GUUCCGUUGGCGUAAUGGUAACGCGUCUCCCUCCUAAAGAGAAGACUGCGGGUUCAAGUCCCGUACGGAUCG [G38A G56A A70U], the yeast fitness came out at 0.7.

As for GUUCCGUUGGCGUAAUGGAAAGGCGUCUCCCUCCUAAGGAGAAGACUGCGGGUUCGAGUCCCGUACGGAACG [U19A C22G], the yeast fitness was found to be 0.919.

GUUUCGUUGGCGUAAUGGUAACGCGUCUCCCUCCUAAGGUGAAGACCGCGGGUUCGAGUCCCGUACGGAACG [C4U A40U U47C]: the yeast fitness worked out at 0.643.

Regarding GUUCCGUUGGCGUAGUGGUAACGCGUCUCCCUCCUAAGGAGAAGACUGCGGGUUCGAGUCCUGUACGGCACG [A15G C62U A69C], the yeast fitness worked out at 0.829.

As to GUUCCGUUGGCGUAAUGGUAACGGGUCUCCCUCCUAUGGAGAAGACAGCGGGUUCGAGUCCCGUACGGAACG [C24G A37U U47A], the yeast fitness was at most 0.5.

Take GUUCCGUUGGCGUAAUGGUAACGCGUCUCGCUCGUAAGGAGAAGACUGCGGGUUCGAGUCCCCUACGGAACG [C30G C34G G63C]: the yeast fitness is at most 0.5.

As to GUUCCGUUGGCGUAAUGGUAACGCGUCUCCCUCCUAAGGAGAAGACUGCGGGUUCGAGUCGCGUGUGGGACG [C61G A65G C66U A69G], the yeast fitness was determined as 0.646.

Take GCUCCGUUGGCGUAAUGGUAACGCGUCUCCCUCCUAAGGAGAAGACAGCGGGUUCGAGUCCCGAACGGAACG [U2C U47A U64A]: the yeast fitness was at most 0.5.

Consider GGUCCGUUGGCGUAAUGGGAACGCGUCUCCCUCCUAAGGAGAAGACUGCGGGUUCGAGUCCCGUACGGACCG [U2G U19G A70C], for which the yeast fitness came out at 0.685.
